This note sets out measurements from ChEMBL document CHEMBL4052819 (2017).

Common to all, as to assay type: functional
Assay [1] relates to Klebsiella pneumoniae. Nature of the assay: Bactericidal activity against Klebsiella pneumoniae ATCC 13883. The note with it: read-out: MBC99.9. In short, it runs like this: (§1)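 MBC from MIC plates at end point: 50 μL from each well with no visible growth plated on tryptic soy agar and counted. MBC taken as lowest concentration giving ≥99.9% fall in viable count relative to initial inoculum. Three independent experiments, one replicate each.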

The subject of assay [2] is Escherichia coli. The assay is described as follows: Bactericidal activity against Escherichia coli ATCC 25922. The note with it: read-out: MBC99.9. In short, it runs like this: as §1
Assay [3] has as its system Klebsiella pneumoniae. The assay is described as follows: Antibacterial activity against Klebsiella pneumoniae ATCC 13883 after 18 to 20 hrs by broth microdilution method. For orientation: In broth dilution the organism is exposed to a series of concentrations in liquid medium.
In assay [4] the test system is Staphylococcus aureus. Nature of the assay: Antibacterial activity against methicillin-resistant Staphylococcus aureus ATCC 43300 after 18 to 20 hrs by broth microdilution method. In short, it runs like this:
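Broth microdilution in tryptic soy broth: 2-fold dilutions mixed 1:1 with ~1.5 × 10^5 CFU/mL bacterial suspension in TSB, final 0.5–32 μg/mL, 37 °C for 18–20 h. MIC = lowest concentration with no visible growth. At least three independent experiments, one replicate each.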

In assay [5] the test system is Pseudomonas aeruginosa. The assay is described as follows: Antibacterial activity against Pseudomonas aeruginosa ATCC 27853 after 18 to 20 hrs by broth microdilution method. In short, it runs like this: (§2)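 Broth microdilution in tryptic soy broth: 2-fold dilutions mixed 1:1 with ~1.5 × 10^5 CFU/mL inoculum, final 0.5–32 μg/mL; 37 °C, 18–20 h. MIC taken as lowest concentration giving no visible growth. At least three independent experiments, one replicate each.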

Assay [6] relates to Escherichia coli. The assay is described as follows: Antibacterial activity against Escherichia coli ATCC 25922 after 18 to 20 hrs by broth microdilution method. In short, it runs like this: as §2
The subject of assay [7] is Pseudomonas aeruginosa. The assay is described as follows: Bactericidal activity against Pseudomonas aeruginosa ATCC 27853 after 60 mins in presence of LPS. The essentials:
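P. aeruginosa at ~10^6 CFU/mL in TSB with E. coli O111:B4 LPS (final 10, 25, 50 or 100 μg/mL), then compound at final 16 μg/mL. Incubated 37 °C, 200 rpm, 60 min; survivors counted on TSA. Three independent experiments, one replicate each.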

Assay [8] has as its system Acinetobacter baumannii. The assay is described as follows: Bactericidal activity against Acinetobacter baumannii ATCC 19606. The note with it: ATCC 19606 = CIP 70.34 = JCM 6841, read-out: MBC99.9. In short, it runs like this: as §1
Assay [9] concerns Enterococcus faecium. Nature of the assay: Antibacterial activity against Enterococcus faecium ATCC 19434 after 18 to 20 hrs by broth microdilution method. In short, it runs like this:
as §2

In assay [10] the test system is Escherichia coli. The assay is described as follows: Antibacterial activity against Escherichia coli ATCC 25922 after 18 to 20 hrs in presence of 95% serum by broth microdilution method. In short, it runs like this:
(§3)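 Same microdilution with human serum as medium: compound 2-fold diluted in 100% serum, mixed 1:1 with 90% serum holding ~1.5 × 10^5 CFU/mL, giving 95% serum and final 0.5–64 μg/mL. MIC read as no visible growth after incubation as for the broth test.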

Assay [11] concerns Acinetobacter baumannii. Nature of the assay: Antibacterial activity against Acinetobacter baumannii ATCC 19606 after 18 to 20 hrs by broth microdilution method. The following applies: ATCC 19606 = CIP 70.34 = JCM 6841.
The test system of assay [12] is Staphylococcus aureus. Nature of the assay: Antibiofilm activity against methicillin-resistant Staphylococcus aureus LAC established catheter-associated biofilm model after 72 hrs.
Assay [13] has as its system Staphylococcus aureus. The assay is described as follows: Antibacterial activity against Staphylococcus aureus ATCC 29213 after 18 to 20 hrs in presence of 95% serum by broth microdilution method. The essentials:
as §3

The test system of assay [14] is Staphylococcus aureus. The assay is described as follows: Antibacterial activity against methicillin-resistant Staphylococcus aureus LAC.
For assay [15], the system named is Staphylococcus aureus. The assay is described as follows: Bactericidal activity against Staphylococcus aureus ATCC 29213. The following applies: read-out: MBC99.9. The essentials: as §1
Assay [16] deals with Pseudomonas aeruginosa. Nature of the assay: Bactericidal activity against Pseudomonas aeruginosa ATCC 27853. The note with it: read-out: MBC99.9. The essentials:
as §1

The subject of assay [17] is Enterococcus faecium. Nature of the assay: Bactericidal activity against Enterococcus faecium ATCC 19434. The note with it: read-out: MBC99.9. In short, it runs like this: as §1
Assay [18] concerns Staphylococcus aureus. Nature of the assay: Bactericidal activity against methicillin-resistant Staphylococcus aureus ATCC 43300. The note with it: read-out: MBC99.9. In short, it runs like this: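 MBC taken at the end of the MIC test: 50 μL from each well without visible growth plated on tryptic soy agar. MBC = lowest concentration giving ≥99.9% reduction in viable cells relative to the initial inoculum. Three independent experiments, one replicate each.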

The subject of assay [19] is Staphylococcus aureus. The assay is described as follows: Antibacterial activity against Staphylococcus aureus ATCC 29213 after 18 to 20 hrs by broth microdilution method. The essentials:
as §2

Assay [20] deals with Klebsiella pneumoniae. Nature of the assay: Potentiation of rifampicin-mediated antibacterial activity against Klebsiella pneumoniae ATCC 700603 assessed as decrease in rifampicin MIC at 1.56 to 12.5 ug/ml by broth dilution method relative to control.
For assay [21], the system named is Klebsiella pneumoniae. The assay is described as follows: Potentiation of rifampicin-mediated antibacterial activity against Klebsiella pneumoniae ATCC 13883 assessed as decrease in rifampicin MIC at 1.56 to 12.5 ug/ml by broth dilution method relative to control.

In brackets after ≈: the same amount, converted by molar mass. Activity calls are given as the source filed them. The rule behind the calls is not given here. Non-standard residues stand in square brackets, D forms with d. Residues, ends and D or L forms follow the SMILES beside them. *: point of attachment. Decanoyl = CCCCCCCCCC(=O)*; Dab = NCC[C@H](N)C(=O)O

What is called MIC is the lowest concentration found to suppress growth. For the molecule `CCCCCCCCCC(=O)N[C@@H](CCN)C(=O)N[C@H](C(=O)N[C@@H](CCN)C(=O)N[C@H](Cc1ccccc1)C(=O)N[C@@H](CC(C)C)C(=O)N[C@@H](CCN)C(=O)N[C@@H](C(=O)N[C@@H](CC(C)C)C(=O)N[C@@H](CO)C(N)=O)C(C)C)[C@@H](C)CC` (Decanoyl-[Dab]I[Dab][dF]L[Dab][dV]LS-NH2), the MBC with Klebsiella pneumoniae [1] was 4 to 8 µg/mL (≈ 3.49 to 6.99 µM); in the assay on Escherichia coli [2], 8 µg/mL (≈ 6.99 µM); in the assay on Acinetobacter baumannii [8], 0.5 to 2 µg/mL (≈ 0.437 to 1.75 µM); in the assay on Staphylococcus aureus [15], 4 to 8 µg/mL (≈ 3.49 to 6.99 µM); in the assay with Pseudomonas aeruginosa [16] it was 2 to 4 µg/mL (≈ 1.75 to 3.49 µM); in the assay on Enterococcus faecium [17], 2 to 4 µg/mL (≈ 1.75 to 3.49 µM). Also, in the assay with Staphylococcus aureus [18], the MBC was in the range of 2 to 4 µg/mL (≈ 1.75 to 3.49 µM). Moreover, the MIC against Klebsiella pneumoniae [3] is 2 to 4 µg/mL (≈ 1.75 to 3.49 µM); in the assay with Staphylococcus aureus [4], 2 to 4 µg/mL (≈ 1.75 to 3.49 µM); against Pseudomonas aeruginosa [5], 1 to 2 µg/mL (≈ 0.874 to 1.75 µM); in the assay on Escherichia coli [6], 2 to 8 µg/mL (≈ 1.75 to 6.99 µM); in the assay on Enterococcus faecium [9], 2 µg/mL (≈ 1.75 µM); in the assay with Escherichia coli [10], 32 µg/mL. The MIC against Acinetobacter baumannii [11] was 0.5 to 2 µg/mL (≈ 0.437 to 1.75 µM); in the assay with Staphylococcus aureus [13], 16 µg/mL; in the assay on Staphylococcus aureus [19] it was 2 to 4 µg/mL (≈ 1.75 to 3.49 µM). In addition, the outcome with Pseudomonas aeruginosa [7] and in the assay with Staphylococcus aureus [12] was inactive. Moreover, the outcome in the assay on Staphylococcus aureus [14] was Active.
Take `CC[C@H](C)[C@@H](NC(=O)[C@@H](NC(=O)[C@H](CCC(=O)O)NC(=O)[C@H](Cc1ccccc1)NC(=O)[C@@H](CCN)NC(=O)[C@H](CCN)NC(=O)[C@H](CO)NC(=O)[C@@H](Cc1c[nH]c2ccccc12)NC(=O)[C@@H](CO)NC(=O)CNC(=O)[C@@H](CCN)NC(=O)[C@H](N)C(C)C)C(C)C)C(=O)N[C@@H](C)C(=O)O`: the “fold change (FC)” value with Klebsiella pneumoniae [20] and in the assay with Klebsiella pneumoniae [21] was 256 - 512 throughout.
